Assay results published in ChEMBL document CHEMBL4811254, “Beyond Basicity: Discovery of Nonbasic DENV-2 Protease Inhibitors with Potent Activity in Cell Culture” (J Med Chem, 2021).
pEC50: −log10 of the molar value. Activity calls are given as the source filed them. No rule for the calls is given here.

What was measured:
[1] = target: Genome polyprotein (dengue virus type 2) (UniProt P29990); test: Inhibition of NS2B-NS3 protease in DENV2proHeLa system assessed as inhibition of luciferase signal at 12.5 uM incubated for 24 hrs by luciferase reporter gene assay; assay type: cell-based; conditions: HeLa
Summary of the method: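 Stable DENV2proHeLa cells seeded at 2 × 10⁴/well and dosed immediately, then incubated 24 h at 37 °C. Cells lysed 15 min at room temperature. Luciferase read with coelenterazine (2.75 μM in PBS) injection, luminescence 5 s. Triplicates; percent inhibition calculated relative to untreated control; background from cell-free wells.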

[2] = target: Prothrombin (Homo sapiens) (UniProt P00734); test: Inhibition of thrombin in human plasma using Boc-Val-Pro-Arg-AMC as substrate at 25 uM preincubated with enzyme for 15 mins followed by substrate addition and measured for 15 mins by fluorimetric assay; assay type: cell-free; conditions: time 30.0 min
[3] = Cytotoxicity against human HeLa cells assessed as reduction in cell viability incubated for 24 hrs by CellTiter-Blue assay; assay type: cell-based
Summary of the method: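 Viability by CellTiter-Blue in HeLa or Huh-7 cells exposed to compound dilutions. Plates run in parallel with the reporter assay (HeLa) or the virus titer assay (Huh-7).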

Trypsin (Homo sapiens) = Trypsin (Homo sapiens) (UniProt P07477+P07478+P35030); test: Inhibition of trypsin (unknown origin) using Boc-Val-Pro-Arg-AMC as substrate at 50 uM preincubated with enzyme for 15 mins followed by substrate addition and measured for 15 mins by fluorimetric assay; assay type: protein assay; conditions: time 30.0 min
Genome polyprotein = Genome polyprotein (dengue virus type 2, UniProt P29990); test: Inhibition of NS2B-NS3 protease in DENV2proHeLa system assessed as inhibition of luciferase signal incubated for 24 hrs by luciferase reporter gene assay; assay type: cell-based, HeLa
Summary of the method: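 HeLa cells stably carrying the reporter system, 2 × 10⁴ per well, given inhibitor at seeding and held 24 h at 37 °C. Cells lysed 15 min at room temperature. Luciferase read for 5 s after injecting coelenterazine (2.75 μM in PBS). Triplicate wells per concentration; percent inhibition taken against untreated cells. EC50/EC90 from 4-parameter dose-response fit, background from cell-free wells subtracted.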

Row | Structure (SMILES) | inhibition [1] [%] | inhibition [2] | CC50 at 24 h [3] [µM] | inhibition (Trypsin (Homo sapiens)) | pEC50 (Genome polyprotein)
1 | CCCCCC(=O)N[C@H](C(=O)NCc1ccc(C(N)=O)cc1)c1ccc(C(F)(F)F)cc1 | 31 | inactive | > 50 | inactive | –
2 | NC(=O)c1ccc(CNC(=O)[C@@H](NCc2ccccc2)c2ccc(OCc3ccccc3)cc2)cc1 | 36 | inactive | > 50 | inactive | –
3 | CCCCCC(=O)N[C@H](C(=O)Nc1ccc(OC)cc1)c1ccc(OCc2ccccc2)cc1 | 10 | inactive | > 25 | inactive | –
4 | NC(=O)c1ccc(CNC(=O)[C@@H](NC(=O)c2cc3ccccc3s2)c2ccc(OCc3ccccc3)cc2)cc1 | 71 | inactive | > 50 | inactive | 5.18
5 | NC(=O)c1cccc(NC(=O)[C@@H](NC(=O)C2CCN(c3ccccc3)CC2)c2ccc(OCc3ccccc3)cc2)c1 | 46 | inactive | > 50 | inactive | –
6 | NCc1ccc(C(=O)N[C@H](C(=O)NCc2ccc(C(N)=O)cc2)c2ccc(OCc3ccccc3)cc2)cc1 | 24 | inactive | > 50 | inactive | 4.54
7 | NC(=O)c1cccc(NC(=O)[C@@H](NC(=O)c2ccc(C(=O)N3CCOCC3)cc2)c2ccc(OCc3ccccc3)cc2)c1 | 40 | inactive | > 100 | inactive | 4.82
8 | CCCCCC(=O)N[C@H](C(=O)NCc1ccc(C(=O)NO)cc1)c1ccc(OCc2ccccc2)cc1 | 40 | inactive | > 50 | inactive | –
9 | CCCCCC(=O)N[C@H](C(=O)NCc1ccc(NC(N)=O)cc1)c1ccc(OCc2ccccc2)cc1 | – | inactive | – | inactive | –
10 | CCCCCC(=O)N[C@H](C(=O)NCC1CCC(C(N)=O)CC1)c1ccc(OCc2ccccc2)cc1 (some centres not stated) | 29 | inactive | > 50 | inactive | –
11 | CC(C)CCOc1ccc(C(=O)N[C@H](C(=O)Nc2cccc(C(N)=O)c2)c2ccc(OCc3ccccc3)cc2)cc1 | 49 | inactive | > 50 | inactive | –
12 | CCCCCC(=O)N[C@H](C(=O)Nc1ccccc1C(N)=O)c1ccc(OCc2ccccc2)cc1 | 13 | inactive | > 50 | inactive | –
13 | CCCCCC(=O)N[C@H](C(=O)NCc1ccc(C(N)=O)cc1)c1ccccc1 | 15 | inactive | > 50 | inactive | –
14 | CCCCCC(=O)N[C@H](C(=O)Nc1ccc(C(N)=O)cc1)c1ccc(OCc2ccccc2)cc1 | 58 | inactive | > 12.5 | inactive | 5.15
15 | COc1cccc(COc2ccc([C@H](NC(=O)c3ccc(Oc4ccccc4)cc3)C(=O)Nc3cccc(C(N)=O)c3)cc2)c1 | 73 | inactive | > 100 | inactive | 5.68
16 | CCCCCC(=O)N[C@H](C(=O)N1CCC(C(N)=O)CC1)c1ccc(OCc2ccccc2)cc1 | 28 | inactive | > 50 | inactive | –
17 | CCCCCC(=O)N[C@H](C(=O)NCc1ccc(C(=O)O)cc1)c1ccc(OCc2ccccc2)cc1 | 14 | inactive | > 50 | inactive | –

Row | Structure (SMILES) | inhibition [1] [%] | inhibition [2] | CC50 at 24 h [3] [µM] | inhibition (Trypsin (Homo sapiens)) | pEC50 (Genome polyprotein)
18 | CCCC(O)C(=O)N[C@H](C(=O)NCc1ccc(C(N)=O)cc1)c1ccc(OCc2ccccc2)cc1 (some centres not stated) | < 10 | inactive | > 50 | inactive | –
19 | CCCCCC(=O)N[C@H](C(=O)Nc1ccc(S(N)(=O)=O)cc1)c1ccc(OCc2ccccc2)cc1 | < 10 | inactive | > 50 | inactive | –
20 | NC(=O)c1ccc(CNC(=O)[C@@H](NC(=O)C2CCC2)c2ccc(OCc3ccccc3)cc2)cc1 | 45 | inactive | > 50 | inactive | –
21 | CCCCCC(=O)N[C@H](C(=O)NCCc1ccccc1)c1ccc(OCc2ccccc2)cc1 | – | inactive | < 12.5 | inactive | –
22 | CCCCCC(=O)N[C@@H](Cc1ccccc1)C(=O)NCc1ccc(C(N)=O)cc1 | < 10 | inactive | > 50 | inactive | –
23 | NCCCCCC(=O)N[C@H](C(=O)NCc1ccc(C(N)=O)cc1)c1ccc(OCc2ccccc2)cc1 | 14 | inactive | > 50 | inactive | –
24 | CCCCCC(=O)N[C@H](C(=O)Nc1ccc(CC(N)=O)cc1)c1ccc(OCc2ccccc2)cc1 | 47 | inactive | > 50 | inactive | –
25 | CCCCCC(=O)N[C@H](C(=O)NCc1ccc(C(N)=O)cc1)c1ccc(O)cc1 | < 10 | inactive | > 100 | inactive | –
26 | NC(=O)c1ccc(CNC(=O)[C@@H](N)c2ccc(OCc3ccccc3)cc2)cc1 | 33 | inactive | > 50 | inactive | –
27 | CCCCCC(=O)N[C@@H](C(=O)NCc1ccc(C(N)=O)cc1)c1ccc(OCc2ccccc2)cc1 | 35 | inactive | > 50 | inactive | –
28 | COCCOCC(=O)N[C@H](C(=O)NCc1ccc(C(N)=O)cc1)c1ccc(OCc2ccccc2)cc1 | 27 | inactive | > 50 | inactive | –
29 | CCCCCC(=O)N[C@@H](C(=O)NCc1ccc(C(N)=O)cc1)c1ccc(OCc2ccc(C(F)(F)F)cc2)cc1 | 42 | inactive | > 50 | inactive | –
30 | Cc1ccc(C(=O)c2cc(O)c(O)c([N+](=O)[O-])c2)cc1 [TOLCAPONE] | 59 | – | > 25 | – | 5.15
31 | NC(=O)c1ccc(CNC(=O)[C@@H](NC(=O)/C=C/c2ccccc2)c2ccc(OCc3ccccc3)cc2)cc1 | 34 | inactive | > 50 | inactive | –
32 | CCCCCC(=O)N[C@H](C(=O)NCc1ccccc1)c1ccc(OCc2ccccc2)cc1 | < 10 | inactive | > 50 | inactive | –
33 | CCCCCC(=O)N[C@H](C(=O)NCc1ccc(Cl)cc1)c1ccc(OCc2ccccc2)cc1 | 14 | inactive | > 50 | inactive | –
34 | CCCCCC(=O)N[C@H](C(=O)NCc1cccc(OC)c1)c1ccc(OCc2ccccc2)cc1 | < 10 | inactive | > 50 | inactive | –
